# Fibroblast inh = blocks proliferation of human lung fibroblasts; viability, % at 10 µM; AID 719; LL 47 human lung fibroblast viability, ATP luminescence; hits give low values; actives 1.1% (n = 85,000);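 active = viability at or below 50% in the single dose screen; inactive = viability above 50%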;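 note: compound exposure lasted 72 h before the ATP readout; 100% = median luminescence of untreated cell-only wells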
#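 material = human LL 47 lung fibroblast cells | dosing = compounds added from tenfold dosing solution, 0.1% DMSO final | timing = overnight cell rest, 72 h compound treatment at 37 °C | measured by = CellTiter-Glo luminescence measuring cellular ATP | evaluation = % viability versus median cells-only luminescence | control set = cell-only wells, no compound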
# PTEN del growth = suppresses growth of cells with PTEN deletion. actives 1.2% (n = 140,000). viability, % at 10 µM. HCT116 PTEN-null viability, CellTiter-Glo, 60 h; hits give low values;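 active = viability at or below a set limit, 4 SD under the median of all tested compounds, cut at about 3.7% in these data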;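 note: PTEN knockout HCT116 line with beta catenin targeted HCT116 as companion control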
# HCT116 bCat-KO = beta-catenin-lacking colon tumor cell growth suppression. viability, % at 10 µM. actives 1.5% (n = 140,000). HCT116 beta-catenin knockout viability, CellTiter-Glo, 60 h; hits give low values;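 active = viability at or under a set limit, the compound median less 4 SD, cut at about 6% in these data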;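 note: 0% = Hyamine 1622 control at 20 µM and 100% = untreated cell control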
# H69AR growth 86K = blocks growth of human H69AR lung tumor cells | H69AR lung tumor viability, ATP luminescence, 72 h; hits give low values | viability, % at 10 µM | actives 6% (n = 85,000) | AID 598;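 active = viability at or below 40%; inactive = viability above 40%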;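 note: multidrug resistant small cell line overexpressing MRP-1 efflux transporter; 100% = mean luminescence of untreated control wells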
# HUVEC inhibit = inhibitors of human endothelial cell proliferation; HUVEC proliferation, CellTiter-Glo luminescence, 72 h; hits give low values; viability, % at 10 µM (by protocol); actives 1.1% (n = 86,000);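 active = viability at or below 30%; inactive = viability above 30%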;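 note: 100% = median luminescence of DMSO-only cell control wells on each plate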
# * marks the source's active call; other numbers are inactive results; nt = no result shown. Only a selection was taken, and hits are over-represented in it overall.
SMILES,Fibroblast inh,PTEN del growth,HCT116 bCat-KO,H69AR growth 86K,HUVEC inhibit
CCN1CCN(C(=O)c2ccc(CN(c3ccccc3)S(=O)(=O)c3ccccc3)cc2)CC1,nt,93,84,nt,nt
Cc1ccc(C(CC(=O)O)Nc2nc(N3CCOCC3)nc(N3CCOCC3)n2)cc1 (configuration not stated),102,94,99,101,90
CCOc1ccc(NS(=O)(=O)c2ccc(NS(=O)(=O)c3ccccc3)cc2)cc1,93,93,90,63,83
Cn1c(=O)c2c(nc(SCCCC#N)n2Cc2c(F)cccc2Cl)n(C)c1=O,95,84,85,51,90
CO/N=C/C(=N\Nc1ccc(OC)cc1)C(=O)c1ccc(OC)cc1,85,89,84,24*,91
CCCCOc1ccc(/C=C/C(=O)OCC(=O)NC(=O)NCC(C)C)cc1OCC,nt,95,96,nt,nt
CC(=O)OCC1OC(Sc2cccc3cccnc23)C(OC(C)=O)C(OC(C)=O)C1OC(C)=O (configuration not stated),nt,89,83,nt,nt
COc1cc(S(=O)(=O)N2CCOCC2)ccc1NC(=O)COC(=O)CC12CC3CC(CC(C3)C1)C2,nt,90,103,nt,nt
CC1=CC(C)(C)N(S(=O)(=O)c2ccc(F)cc2)c2ccc(C)cc21,51,14,15,22*,60
Cc1cc(NC(=O)CSc2nc(C3CC3)nc3sc(C)c(C)c23)no1,67,31,31,24*,72
O=C(N/N=C/c1cc([N+](=O)[O-])ccc1N1CCNCC1)c1ccc([N+](=O)[O-])cc1,nt,1.1*,1.6*,nt,nt
CC(=O)C1=C(C)NC(SCC(=O)c2ccc(Cl)cc2)=C(C#N)C1c1ccco1 (configuration not stated),nt,49,55,29*,63
CCC1CCCCN1CC(=O)Nc1cc(C)nn1-c1nc(C)cc(C)n1 (configuration not stated),81,24,28,19*,72
CCOC(=O)c1nnc(-c2cccs2)nc1Oc1ccc(Cl)cc1,94,110,94,52,76
CCOC(=O)c1cnc(-n2nc(C)cc2C)nc1NCc1ccc2c(c1)OCO2,92,87,79,56,24*
Cc1nc2c(c3c1[nH]c1ccccc13)C(O)CC(C)(C)C2 (configuration not stated),nt,28,22,nt,nt
CCCn1c(N2CCN(S(=O)(=O)Cc3ccccc3)CC2)nc2ccccc21,57,90,90,39*,77
Cc1ccc2nc3c(c(N)c2c1)CCN3c1ccccc1,89,79,86,73,88
COc1ccc(/C=N/NC(=O)CCc2n[nH]c(=O)[nH]c2=O)cc1OC,nt,104,101,nt,nt
C=CCn1c(SCc2c(C)noc2C)nc2ccccc2c1=O,43*,15,16,20*,46
CCCCCSc1nc2c(cnn2-c2ccccc2)c(=O)[nH]1,96,74,63,27*,81
COC(=O)c1c(C)oc2c1cc(NS(=O)(=O)c1cccs1)c1ccccc12,86,86,84,20*,53
CCn1c(SCc2ccccc2)nnc1-c1ccc(S(=O)(=O)N2CCCCC2)cc1,86,71,72,26*,100
O=C(COC(=O)c1ccc(S(=O)(=O)Nc2ccccc2)cc1)NCCC1=CCCCC1,nt,95,103,nt,nt
c1ccc(-c2nc(N3CCCCC3)nc3ccccc23)cc1,90,77,75,83,105
SMILES,Fibroblast inh,PTEN del growth,HCT116 bCat-KO,H69AR growth 86K,HUVEC inhibit
Cc1ccsc1/C=N/n1c(-c2ccccn2)n[nH]c1=S,nt,90,89,nt,nt
O=C(NCc1ccccc1)Nc1cccn(Cc2cccc(F)c2)c1=O,nt,91,85,nt,nt
COc1ccccc1-c1cc(C(F)(F)F)nc(S(C)(=O)=O)n1,nt,38,2.6*,nt,nt
COc1cc(NC(=O)CCNS(=O)(=O)c2ccc3c(c2)CCC(=O)N3)cc(OC)c1,nt,108,82,nt,nt
CCOc1cc(CN2CCN(C(=O)c3ccco3)CC2)ccc1OC,99,102,92,86,94
COC(=O)c1c(C)n(-c2ccccc2)c2ccc(O)cc12,92,39,51,19*,42
O=C(CC1SC(=NCc2ccccc2)NC1=O)Nc1ccccc1 (configuration not stated),nt,82,80,nt,nt
Cc1nc(N2CCC(C)CC2)c2oc3ccccc3c2n1,97,48,44,34*,82
CSc1ccc(/C=C(\C#N)C(=O)Nc2cccc(C)c2)cc1,nt,100,100,nt,nt
O=C(NCCc1nc2ccccc2[nH]1)/C(=C/c1ccco1)NC(=O)c1ccc(Br)o1,nt,99,87,nt,nt
Cc1cccc(/C=C/C(=O)c2cc(Br)ccc(=O)c2O)c1,nt,8,5.2*,nt,nt
CCOC(=O)Cn1c(=N)n(CCOc2cccc(C)c2)c2ccccc21,93,99,91,88,97
Cc1cc(C)n(-c2nc(NCc3cccnc3)c3c4c(sc3n2)COC(C)(C)C4)n1,89,8,4.5*,61,87
Cn1c(=O)oc2cc(S(=O)(=O)N3CCN(c4cccc(Cl)c4)CC3)ccc21,82,76,82,24*,63
CC1=C(CC(=O)c2ccc(Cl)cc2)C(=O)c2ccccc2C1=O,nt,1.9*,3.7*,nt,nt
C=CCn1c(N)c(C(=O)OC(C)(C)C)c2nc3ccccc3nc21,95,69,77,30*,93
Clc1ccc(Nc2ncnc3c2cnn3-c2ccccc2)cc1,100,76,80,95,93
O=C(c1ccccc1Sc1c(Cl)cccc1[N+](=O)[O-])N1CCOCC1,nt,94,92,nt,nt
CCN1C(=O)/C(=C/c2ccc(OC)c(OC)c2)N=C1SCC(=O)NCc1ccco1,nt,100,95,nt,nt
COc1ccc(-c2nn(C)c3sc(C(=O)NCc4ccco4)cc23)cc1OC,107,101,114,75,97
COc1ccc(NC(=O)CSc2nnc(CNC(=O)COc3ccc(Cl)cc3)o2)c(OC)c1,44*,88,92,107,93
Cc1ccc(C(=O)N2CCN(c3ncccn3)CC2)cc1S(=O)(=O)N1CCCCC1,nt,99,100,nt,nt
COc1ccc(CC(=O)Nc2nc3ccccc3s2)cc1S(=O)(=O)N1CCOCC1,93,35,42,78,108
CC(C(=O)O)c1ccc(N2Cc3ccccc3C2=O)cc1 (configuration not stated),nt,92,92,nt,nt
Cc1nn(-c2ccccc2)c(C)c1/C=N/NC(=O)CSc1nc2ccccc2c(=O)n1-c1ccc(Br)cc1,nt,1.1*,1.1*,nt,nt

# From PubChem
